In the library only some 1.9% were active in any assay of this set; here they are far more common.
M4 antag = human M4 muscarinic receptor antagonists, primary screen, CHO cells, Fluo-8 calcium fluorescence. Muscarinic acetylcholine receptor M4 (Homo sapiens), P08173. CHO-hM4 cells, ACh EC80. inhibition, % at 3 µM. hit rate 0.73% among 360,000. AID 624125, 2012;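 active means inhibition above its plate's cutoff, the mean inhibition of sample wells plus 3 SD, cut at about 27% in these data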;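 further: 0% = acetylcholine EC80 with DMSO and 100% = DMSO without agonist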
Target sequence (P08173 whole entry, looked up): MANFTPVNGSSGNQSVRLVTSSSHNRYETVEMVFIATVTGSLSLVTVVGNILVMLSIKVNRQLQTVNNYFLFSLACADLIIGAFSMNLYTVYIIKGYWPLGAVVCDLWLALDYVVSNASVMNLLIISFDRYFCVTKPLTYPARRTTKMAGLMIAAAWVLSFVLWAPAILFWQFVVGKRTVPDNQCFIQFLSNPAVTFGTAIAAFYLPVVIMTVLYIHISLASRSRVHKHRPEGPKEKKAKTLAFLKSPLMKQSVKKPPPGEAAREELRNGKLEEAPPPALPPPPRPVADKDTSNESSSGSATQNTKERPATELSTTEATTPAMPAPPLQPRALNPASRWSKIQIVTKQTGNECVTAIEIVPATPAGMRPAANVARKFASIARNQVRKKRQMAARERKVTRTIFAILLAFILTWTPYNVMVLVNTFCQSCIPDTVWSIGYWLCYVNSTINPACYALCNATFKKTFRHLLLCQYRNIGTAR
M4 ag = human M4 muscarinic receptor agonists, primary screen, CHO-K1 cells, Fluo-8 calcium fluorescence; Muscarinic acetylcholine receptor M4 (Homo sapiens), P08173; CHO-K1 hM4/Gqi5; vehicle 0%, full acetylcholine response 100%; activation, % at 3 µM; hit rate 0.14% among 360,000;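 active means activation above the run mean over all test wells plus 3 SD, cut at about 32% in these data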;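 further: peak over basal fluorescence ratio per well then scaled between controls; 0% = DMSO wells and 100% = acetylcholine at EC100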
M4 PAM = human M4 muscarinic receptor positive allosteric modulators, primary screen, CHO-K1 cells, Fluo-8 calcium fluorescence; Muscarinic acetylcholine receptor M4 (Homo sapiens), P08173; CHO-K1 hM4/Gqi5, ACh EC20; 0% = ACh EC20, 100% = maximal ACh; activation, % at 3 µM; hit rate 0.4% among 360,000;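 active means activation above its plate's cutoff, the mean activation of sample wells plus 3 SD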
M5 antag = human M5 muscarinic receptor antagonists, primary screen, CHO cells, Fluo-8 calcium fluorescence | CHO-hM5 cells, ACh EC80 | inhibition, % at 3 µM | hit rate 0.59% among 360,000 | AID 624040, 2012;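 active means inhibition above a per-plate cutoff, the mean of that plate's test compounds plus 3 SD, cut at about 27% in these data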;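 further: 0% = acetylcholine EC80 with DMSO and 100% = DMSO without agonist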
M5 PAM = human M5 muscarinic receptor positive allosteric modulators, primary screen, CHO-K1 cells, Fluo-8 calcium fluorescence; Muscarinic acetylcholine receptor M5 (Homo sapiens), P08912; CHO-K1 hM5, ACh EC20 PAM; 0% = ACh EC20, 100% = ACh EC100; activation, % at 3 µM; hit rate 0.3% among 360,000; AID 624038, 2012;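 active means activation above the run cutoff, the mean activation of all test compounds plus 3 SD, cut at about 18% in these data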
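Replicates: One well per compound, no replicates | System: Human M5 receptor in CHO-K1 cells | Benchmarks: Low control EC20 acetylcholine (0%), high control EC100 acetylcholine (100%) | Probe or stimulus: Acetylcholine, EC20 level | Times: Fluo-8 loading 80 min at 37 °C plus 30 min room temperature | Signal: Intracellular calcium via Fluo-8 fluorescence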
M5 ag = human M5 muscarinic receptor agonists, primary screen, CHO-K1 cells, Fluo-8 calcium fluorescence; Muscarinic acetylcholine receptor M5 (Homo sapiens), P08912; CHO-K1 hM5 cells; 0% DMSO wells, 100% maximal acetylcholine response; activation, % at 3 µM; hit rate 0.19% among 360,000; AID 624037, 2012;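 active means activation above the run's mean over test compounds plus 3 SD, cut at about 23% in these data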;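 further: signal is peak over basal fluorescence ratio across the kinetic read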
* = called active by the depositor.

SMILES	M4 antag	M4 ag	M4 PAM	M5 antag	M5 PAM	M5 ag
COC(=O)/C(=C\C(=O)c1ccccc1)Nc1ccc(OC)cc1	-1	1	0	30*	27*	3
O=C(Nc1ccc2c(c1)OCO2)c1ccc2sc([C@H]3C[C@H](O)[C@@H](CO)O3)nc2c1	-19	1	16*	-4	-2	0
Cc1n(N)c2ccccc2[n+]1CC(=O)c1ccccc1	-8	2	3	3	7	-2
CC(=O)c1cccc(NC(=O)c2cc(-c3cccs3)on2)c1	-25	1	16*	-7	2	-2
Nc1nc2ccccc2cc1C(=O)NCCCCc1ccccc1	14	17	-8	28*	-23	8
CC[C@H](NC(=O)CC[C@H]1O[C@@H](n2cnc3c(NC(=O)c4ccccc4)ncnc32)[C@H](O)[C@@H]1O)c1ccccc1	-7	1	3	0	0	-1
COCCn1c(-c2ccc(OC)cc2)nc2ccccc21	3	1	1	1	3	-10
COc1ccc(CN2CCNC(=O)C2CC(=O)NC2CCCCCCC2)cc1OC (stereo unspecified)	36*	2	-26	8	-6	-10
COc1ccc(NC2CCCN(C(=O)c3cc(C)nc4cc(F)ccc34)C2)cc1 (stereo unspecified)	-6	2	-1	-10	8	-3
COc1ccc(OC)c(NC(=O)Nc2ccc3[nH]ccc3c2)c1	-3	1	3	0	1	0
Fc1ccc2nc(C3CCCCN3Cc3nc(CC4CC4)no3)[nH]c2c1 (stereo unspecified)	-7	6	9	9	27*	3
CCCCN(C)C1=CC2=CC(=C(C#N)C#N)CCC2CC1 (stereo unspecified)	81*	439*	-25	84*	-24	670*
COc1ccc(N(CC(=O)N/N=C/c2cc(Br)c(C)o2)S(=O)(=O)c2ccc(NC(C)=O)cc2)cc1	-4	1	-7	-15	2	1
COc1ccc(NC(=O)c2ccco2)cc1N	-9	3	5	-2	20*	-2
CCOC(=O)C1=CC[C@@H](c2ccccc2)N(S(=O)(=O)c2ccc(C)cc2)[C@H]1c1ccc(C#N)cc1	-3	0	-14	3	-12	-2
COC(=O)C1=CN(c2ccc(F)cc2)C=C(C(=O)OC)C1c1ccc([N+](=O)[O-])cc1	-4	0	-2	17	-7	-4
Clc1ccc(C(CCN2CCCC2)Cc2ccccc2)cc1 (stereo unspecified)	32*	4	-19	26	-18	-8
CC(O)(c1ccc(F)c(F)c1)c1nc(-c2ccc(S(C)(=O)=O)cc2)cs1 (stereo unspecified)	-7	7	-4	-3	-9	-1
O=C(/C=C/c1ccccc1)CC(O)(c1ccccc1)C(F)(F)C(F)F (stereo unspecified)	47*	-2	-33	7	-9	-6
CCOc1ccc(NCc2cccn2-c2nnc(N3CCC(C(=O)NCCCN4CC(C)CC(C)C4)CC3)s2)cc1 (stereo unspecified)	34*	4	-13	-11	-11	-8
COc1ccccc1-[n+]1c(C)cc(/C=C2\Sc3ccccc3N2C)cc1C	40*	16	-40	53*	-29	14
CCCCn1c(N)c(N(CCC(C)C)C(=O)CCN2C(=O)C3CC=CCC3C2=O)c(=O)[nH]c1=O (stereo unspecified)	3	0	2	1	3	-1
O=C(c1ccc(C#CC2(O)CCCCC2)cc1)N1CCN(Cc2ccccc2)CC1	3	7	-4	-4	-4	-1

Assay outcomes deposited in PubChem BioAssay by The Scripps Research Institute Molecular Screening Center.
